This sample holds only a part of the variants without activity.

Our source for the yeast fitness values is the RNAGym collection of RNA variant scans (doi:10.1126/science.aae0568).

Sequences and labels used below:
B1: tRNA (parent)
chain: GUUCCGUUGGCGUAAUGGUAACGCGUCUCCCUCCUAAGGAGAAGACUGCGGGUUCGAGUCCCGUACGGAACG

The variants in this series derive from B1. The series is described as follows: yeast fitness relative to wild type (ratio to wild type); higher = fitter; tRNA-Arg(CCU), competitive growth, 37 C, YPD. The essentials: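 Changes in genotype frequencies gave Darwinian fitness relative to wild type. Frequencies were read by 100-nucleotide paired-end sequencing of gene amplicons before and after pooled Saccharomyces cerevisiae strains, carrying tRNA-Arg(CCU) gene variants at the native locus, were competed in YPD at 37°C for 24 hours in six replicates. A genotype was kept only with ≥ 100 starting reads, and estimates < 0.5 were set to 0.5.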
As for GUUCCGUUGGCGUAAUGGUCACGCGUCGCCCUCCUAAGGAGAAGACCGCGGGUUCGAGUCCCGUACGCAACG, the yeast fitness is at most 0.5. For GUUCCGUUGGCGUAAUGGUCACGCGUCUCCCUCCUAAGGAGAAGACUGCGGGUUCGAGACCCGUACGGAACG, the yeast fitness is 0.697. Regarding GUUCCGUUGGCGUAAUGGUCACGCGUCUCCCACCUAAGGAGAAGACUGCGGGUUCGAGUCCCGAUCGGAACG, the yeast fitness came to 0.558. Take GUUCCGUUGGCGUAAUGGUCACGCGUCGCCCUCCUAAGGAGAAGAAUGCGGGUUCGAGUCCCGUACGGAACG: the yeast fitness turned out to be 0.531. The value for GUUCCGUUGGCGUAAUGGUGACGCGUCUCCCUCCUCAGGAGAAGACUGCGGGUUCGAGUCCCGUACGGAACG was 0.596. For GUUCCGUUGGCGUAAUGGUCACGCGUCGCCCUCCUAAGGAGAAGACCGCGGGUUCGAGUCCCGUAUGGAACG, the yeast fitness is at most 0.5. With GUUCCGUUGGCGUAAUGGUCACGCGUCUCCCUCCUAAGGAGAAGACUGCGGGGUCGAGUCCCGUACGGAACG the figure was 0.623; with GUUCCGUUGGCGUAAUGGUCACGCGUCCCCCUCCUAAGGAGAAGACUGCGGGUUCGAGUCCCGUGCGGAACG, 0.661.

GUUCCGUUGGCGUAAUGGUCACGCGGCUCCCUCCUCAUGAGAAGACUGCGGGUUCGAGUCCCGUUCGGAACG: the yeast fitness was at most 0.5. Turning to GUUCCGUUGGCGUAAUGGUGACGCGUCUCCCUCCUACGGGGAAGACUGCGGGUUCGAGUCCCGUACGGAACG, the yeast fitness is at most 0.5.

In the case of GUUCCGUUGGCGUAAUGGUGACGCGUCUCCCUCCUGAGGAGAAGUCUGCGGGUUCGAGUCCCGUACGGAACG, the yeast fitness came to 0.683.

GUUCCGUUGGCGUAAUGGUGACGCGUCUCCCUCCUAAGGCGUCGACUACGGGUUGGAGUCCCGUACGGAACG: the yeast fitness was at most 0.5.

GUUCCGUUGGCGUAAUGGUCACGCGUCUCCCUCCUAAGGAGAAGACUGCAGGUUCGAGUCCCGUACGGAACG: the yeast fitness came out at 0.861. For the variant GUUCCGUUGGCGUAAUGGUGCCGCGUCUCCCUCCUAAGGAGAAGACUGUGGGUUCGAGUCCCGUACGGAACG, the yeast fitness was found to be 0.548.

As for GUUCCGUUGGCGUAAUGGUCACGCGUCUCCCUCCUAAGGAGAAGACUGCGGGUUCAAGUCUCGUACGGAACG, the yeast fitness stood at 0.571. The value for GUUCCGUUGGCGUAAUGGUCACGCGCCUCCCUCCUAAGGAGAAGACUGCGGGUUCGAGUCCCGUACGGAACG was 0.883; that for GUUCCGUUGGCGUAAUGGUCACGCGUCUCCCUCCUAAGGAGAAGACUGCGCGUUCGAGUCCCGUACGGAACG was 0.541. For the variant GUUCCGUUGGCGUAAUGGUCACGCGUCUCCCUCCUAAGGAGAAGACUGCGAGUUCGAGUCCCGUACGGAACG, the yeast fitness came to 0.815. Take GUUCCGUUGGCGUAAUGGUCACGCGUCUCCCUCCUAAGGAGAAGACUGCAGGUUCGAGUCCCGUACGAAACG: the yeast fitness is at most 0.5. The value for GUUCCGUUGGCGUAAUGGUGACGCGUCUCCCUCCUAGGGAGAAGACUGCGGGUUCGAGUCCCGUACGGAACG was 0.718. Consider GUUCCGUUGGCGUAAUGGUCACGCGUCUCCCUCCUAAGGAGAAGACUGCGGCUUCGAGUCGCGUACGGAACG, for which the yeast fitness was at most 0.5.

With GUUCCGUUGGCGUAAUGGUGCCGCGUCUCACUCCUAAGGACAAGACUGCGGGUUCGAGUCCCGUAUGGAACG, the yeast fitness is 0.526. Regarding GUUCCGUUGGCGUAAUGGUGACGCGUCUCCCUCCUUAGGAGAAGACUGCGGGUUCGAGUCUCGUACGGAACG, the yeast fitness was determined as 0.571.

Take GUUCCGUUGGCGUAAUGGUGCCGCGUCUCCCUCCUAAGCAGAAGACUCCGGGUUCGAGUCCGGUACGGAACG: the yeast fitness is at most 0.5. As to GUUCCGUUGGCGUAAUGGUCACGCGUCACCGUCCUAAGGAGAAGACUGCGGGUUAGAGUCCCGUACGCAACG, the yeast fitness was at most 0.5. As for GUUCCGUUGGCGUAAUGGUGCCGCGUCUCCCUCCUAAGGAGAUGACUGCAGUUUCGAGUCCCGUACGGCACG, the yeast fitness was at most 0.5. With GUUCCGUUGGCGUAAUGGUCACGCGUCUCCCUCCUAAGGAGAAGACUGCGGGUUCAAGUCCCGUACGGAUCG, the yeast fitness is 0.91. With GUUCCGUUGGCGUAAUGGUCACGCGUCUCCCUCCUAAGGAGAAGACUGCGGGUUCAAGUCCCGUACGGAGCG the figure was 0.611; with GUUCCGUUGGCGUAAUGGUCACGCGUCUCCCUCCUAAGGAGAAGACUGCGGGUUCGAGUCCCGUACAGAACG, 0.873. GUUCCGUUGGCGUAAUGGUCACGCGUCUCCCUCCUAAGGAGAAGACUGCGGGUUCGAGUCCCGUACCGAACG: the yeast fitness was 0.654. The value for GUUCCGUUGGCGUAAUGGUGACGCGUCUCCCUCCUCAGGAGAAGACUGCGGGUUCCAGUCUCGUACGGAACG was at most 0.5; that for GUUCCGUUGGCGUAAUGGUGCCGCGUCUCACUCCUAAGGACAAGACUGCGGGUUCGAGUCCCGUACGGAACG was 0.581.

As for GUUCCGUUGGCGUAAUGGUCACGCGGCUCCCUCCUAAGGAGAUGACUGCGGGUUCGAGUCCCGUACGGAACG, the yeast fitness is at most 0.5. For the variant GUUCCGUUGGCGUAAUGGUCACGCGUCUCCCUCCUAAGGAGAAGACUGCGGCUACGAGUCCCGUACGGAACG, the yeast fitness is at most 0.5.

For the variant GUUCCGUUGGCGUAAUGGUCACGCGGCUCCCUCCUCAUGAGAAGACUGCGGGUUCGAGUCCCGUACGGAACG, the yeast fitness is at most 0.5. The value for GUUCCGUUGGCGUAAUGGUCACGCGUCUCCCUCCUAAGGAGAAGACUGCGGGGUCGAGUCCCGUAUGGAACG was 0.696; that for GUUCCGUUGGCGUAAUGGUCACGCGUCUCCCCCCUAAGGAGAAGACUGCGGGUUCGAGUCCCGUACGGAACG was 0.985; that for GUUCCGUUGGCGUAAUGGUCACGCGUCUCCCACCUAAGGAGAAGACUGCGGGUUCGAGUCCCGUACGGAACG was 0.719.
